In ChEMBL document CHEMBL1154014, “Discovery of a novel class of 2-mercaptohexanoic acid derivatives as highly active PPARalpha agonists” (Bioorg Med Chem Lett, 2009):
Active and inactive are the calls of the source. No cut-off for these calls is given here.

Key:
[1] = target: T1, Peroxisome proliferator-activated receptor gamma (Homo sapiens, UniProt P37231); experiment: Agonist activity at human PPARgamma expressed in african green monkey COS7 cells by Gal4 transactivation assay; format: functional, cell-based, COS-7
T1 sequence (P37231 whole entry): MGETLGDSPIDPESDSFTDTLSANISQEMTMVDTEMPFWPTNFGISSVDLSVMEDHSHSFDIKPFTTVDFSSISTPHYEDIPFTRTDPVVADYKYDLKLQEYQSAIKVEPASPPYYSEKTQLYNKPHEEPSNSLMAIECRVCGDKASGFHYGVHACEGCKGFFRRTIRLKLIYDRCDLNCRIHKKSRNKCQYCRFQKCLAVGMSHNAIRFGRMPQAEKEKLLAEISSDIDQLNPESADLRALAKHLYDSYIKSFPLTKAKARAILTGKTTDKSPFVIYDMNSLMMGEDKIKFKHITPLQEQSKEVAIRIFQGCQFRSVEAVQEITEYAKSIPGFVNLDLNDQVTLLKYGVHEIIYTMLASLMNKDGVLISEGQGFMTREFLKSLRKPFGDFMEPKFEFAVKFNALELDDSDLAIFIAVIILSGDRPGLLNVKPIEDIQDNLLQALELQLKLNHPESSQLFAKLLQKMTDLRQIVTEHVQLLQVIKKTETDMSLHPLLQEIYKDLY
Summary of the method: (§1)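 COS7 cells were grown in DMEM with FCS, sodium pyruvate and penicillin/streptomycin at 37 °C, 5% CO2, and seeded at 30,000 cells/well the day before transfection. They were lipofected with pFR-Luc, pRL-SV40 and the Gal4-hPPAR-LBD plasmid of each subtype. After 5 h, cells received serum-free DMEM with 0.1% DMSO plus compound, incubated overnight, then Dual-Glo luciferase read-out. Triplicate wells, ≥3 independent experiments; EC50 from mean values.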

[2] = target: T2, Peroxisome proliferator-activated receptor alpha (Homo sapiens) (UniProt Q07869); experiment: Agonist activity at human PPARalpha expressed in african green monkey COS7 cells at 1 uM by Gal4 transactivation assay relative to GW-7647; format: functional, cell-based; conditions: COS-7
T2 sequence (whole entry): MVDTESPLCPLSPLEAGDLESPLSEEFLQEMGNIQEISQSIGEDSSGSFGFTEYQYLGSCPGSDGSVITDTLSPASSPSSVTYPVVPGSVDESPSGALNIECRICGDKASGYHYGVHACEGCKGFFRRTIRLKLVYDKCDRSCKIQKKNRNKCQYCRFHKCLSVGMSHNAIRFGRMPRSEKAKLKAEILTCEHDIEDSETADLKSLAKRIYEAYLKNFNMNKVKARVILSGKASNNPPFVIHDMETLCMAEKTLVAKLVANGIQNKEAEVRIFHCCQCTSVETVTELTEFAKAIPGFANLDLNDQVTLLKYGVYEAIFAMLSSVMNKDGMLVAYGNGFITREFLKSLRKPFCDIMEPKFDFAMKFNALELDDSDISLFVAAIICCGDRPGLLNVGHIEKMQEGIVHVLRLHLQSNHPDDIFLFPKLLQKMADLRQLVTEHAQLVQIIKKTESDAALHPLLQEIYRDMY

[3] = target: T3, Peroxisome proliferator-activated receptor delta (Homo sapiens) (UniProt Q03181); experiment: Agonist activity at human PPARbeta expressed in african green monkey COS7 cells at 10 uM by Gal4 transactivation assay; format: functional, cell-based; conditions: COS-7
T3 sequence (whole entry): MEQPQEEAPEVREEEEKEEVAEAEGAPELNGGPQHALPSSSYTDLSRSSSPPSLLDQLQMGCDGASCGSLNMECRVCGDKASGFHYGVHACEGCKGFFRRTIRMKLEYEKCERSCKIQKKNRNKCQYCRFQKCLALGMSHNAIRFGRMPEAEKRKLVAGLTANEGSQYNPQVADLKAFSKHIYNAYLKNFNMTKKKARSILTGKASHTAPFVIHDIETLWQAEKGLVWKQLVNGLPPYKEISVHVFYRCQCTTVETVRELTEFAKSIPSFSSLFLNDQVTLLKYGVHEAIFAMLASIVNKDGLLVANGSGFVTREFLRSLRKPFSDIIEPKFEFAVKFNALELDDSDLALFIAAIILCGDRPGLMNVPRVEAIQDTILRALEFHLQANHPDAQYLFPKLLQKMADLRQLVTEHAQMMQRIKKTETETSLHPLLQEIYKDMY

[4] = target: T4, Peroxisome proliferator-activated receptor gamma (Homo sapiens) (UniProt P37231); experiment: Agonist activity at human PPARgamma expressed in african green monkey COS7 cells at 1 uM by Gal4 transactivation assay relative to pioglitazone; format: functional, cell-based; conditions: COS-7
T4 sequence (whole entry): T1 sequence (P37231 whole entry)

[5] = target: T5, Peroxisome proliferator-activated receptor alpha (Homo sapiens, UniProt Q07869); experiment: Agonist activity at human PPARalpha expressed in african green monkey COS7 cells by Gal4 transactivation assay; format: functional, cell-based, COS-7; summary of the method: as §1
T5 sequence (Q07869 whole entry): T2 sequence (whole entry)

[6] = target: T3, Peroxisome proliferator-activated receptor delta (Homo sapiens); experiment: Agonist activity at human PPARbeta expressed in african green monkey COS7 cells at 1 uM by Gal4 transactivation assay relative to L165041; format: functional, cell-based; conditions: COS-7
[7] = target: T6, Peroxisome proliferator-activated receptor delta (Homo sapiens, UniProt Q03181); experiment: Agonist activity at human PPARbeta expressed in african green monkey COS7 cells by Gal4 transactivation assay; format: functional, cell-based, COS-7; summary of the method: as §1
T6 sequence (Q03181 whole entry): T3 sequence (whole entry)

[8] = target: T2, Peroxisome proliferator-activated receptor alpha (Homo sapiens); experiment: Agonist activity at human PPARalpha expressed in african green monkey COS7 cells at 10 uM by Gal4 transactivation assay; format: functional, cell-based; conditions: COS-7
[9] = target: T4, Peroxisome proliferator-activated receptor gamma (Homo sapiens); experiment: Agonist activity at human PPARgamma expressed in african green monkey COS7 cells at 10 uM by Gal4 transactivation assay; format: functional, cell-based; conditions: COS-7
COS-7 = experiment: Selectivity ratio of EC50 for human PPARgamma to EC50 for human PPARalpha expressed in african green monkey COS7 cells; format: cell-based
[10] = target: T3, Peroxisome proliferator-activated receptor delta (Homo sapiens); experiment: Agonist activity at human PPARbeta expressed in african green monkey COS7 cells at 10 uM by Gal4 transactivation assay relative to L165041; format: functional, cell-based; conditions: COS-7

For CCCCC(Sc1ccc(OCCCOc2cccc(C(F)(F)F)c2)cc1)C(=O)O (centres undefined), the EC50 [1] was 4.6 µM, the Activity [2] was 75% and the Activity [3] was “inactive”. The Activity [4] was 68% and the EC50 [5] was 25 nM.
CCCCC(Sc1ccc(OCCCOc2cccc(C)c2)cc1)C(=O)O (centres undefined) was tested, and the EC50 [1] was 3 µM, the Activity [2] was 80% and the Activity [3] was “inactive”. For the same compound, the Activity [4] was 96% and the EC50 [5] was 90 nM.
Cc1cccc(OCCCOc2ccc(CCC(=O)O)cc2)c1C showed an EC50 [1] of 15.7 µM, an Activity [2] of 63% and an Activity [6] of 72%. It also gave an EC50 [7] of 11.2 µM, an Activity [4] of 54% and an EC50 [5] of 13800 nM.
CCCC/C(=C\c1ccc(OCCCOc2cccc(C)c2C)cc1)C(=O)O was tested, and the Activity [3] was “inactive”, the Activity [8] was “inactive” and the Activity [9] was “inactive”.
For CCCCC(Cc1ccc(OCCCOc2cccc(C)c2C)cc1)C(=O)O (centres undefined), the EC50 [1] was 4.2 µM, the Activity [2] was 73% and the Activity [3] was “inactive”. For the same compound, the Activity [4] was 120% and the EC50 [5] was 1500 nM.
CCCCC(Sc1ccc(OCCCOc2cccc(C)c2C)cc1)C(=O)O (centres undefined) showed a Ratio EC50 (COS-7) of 54, an EC50 [1] of 3 µM and an Activity [2] of 113%. For the same compound, the Activity [3] was “inactive”, the Activity [4] was 82% and the EC50 [5] was 56 nM.
In the case of CCCCC(Sc1ccc(OCCCOc2ccccc2)cc1)C(=O)O (centres undefined), the Ratio EC50 (COS-7) is reported as 9, the EC50 [1] is reported as 2.6 µM and the Activity [2] is reported as 76%. For the same compound, the Activity [3] was “inactive”, the Activity [4] was 83% and the EC50 [5] was 290 nM.
For CCCCC(Sc1ccc(OCCCOc2ccc(Cl)c(C(F)(F)F)c2)cc1)C(=O)O (centres undefined), the EC50 [1] was 7.8 µM, the Activity [2] was 65% and the Activity [3] was “inactive”. For the same compound, the Activity [4] was 96% and the EC50 [5] was 390 nM.
In the case of CCCCC(Sc1ccc(OCCCOc2cccc(C(C)C)c2)cc1)C(=O)O (centres undefined), the EC50 [1] is reported as 5.3 µM, the Activity [2] is reported as 98% and the Activity [3] is reported as “inactive”. The Activity [4] was 91% and the EC50 [5] was 150 nM.
With CCCC[C@H](Sc1ccc(OCCCOc2cccc(C)c2C)cc1)C(=O)O the EC50 [1] was 9.9 µM, the Activity [2] was 94% and the Activity [3] was “inactive”. The Activity [4] was 77% and the EC50 [5] was 1700 nM.
For CCCCC(Sc1ccc(OCCCOc2ccccc2C)cc1)C(=O)O (centres undefined), the EC50 [1] was 2.3 µM, the Activity [2] was 64% and the Activity [3] was “inactive”. It also gave an Activity [4] of 114% and an EC50 [5] of 250 nM.
With CCCCC(Sc1ccc(OCCCOc2ccc3ncccc3c2)cc1)C(=O)O (centres undefined) the Ratio EC50 (COS-7) was 6, the EC50 [1] was 1.3 µM and the Activity [2] was 95%. The Activity [3] was “inactive”, the Activity [4] was 49% and the EC50 [5] was 220 nM.
CCCC[C@@H](Sc1ccc(OCCCOc2cccc(C)c2C)cc1)C(=O)O was tested, and the EC50 [1] was 3.9 µM, the Activity [2] was 115% and the Activity [3] was “inactive”. It also gave an Activity [4] of 125% and an EC50 [5] of 11 nM.
For CCCCC(Sc1ccc(OCCCOc2ccccc2C(C)C)cc1)C(=O)O (centres undefined), the EC50 [1] was 4.1 µM, the Activity [2] was 89% and the Activity [3] was “inactive”. The Activity [4] was 92% and the EC50 [5] was 2000 nM.
For CCCCC(Sc1ccc(OCCCOc2cccc3c2CCCC3)cc1)C(=O)O (centres undefined), the EC50 [1] was 8.1 µM, the Activity [2] was 101% and the Activity [3] was “inactive”. The Activity [4] was 107% and the EC50 [5] was 190 nM.
With CCCCC(Sc1ccc(OCCCOc2cccc(OC)c2)cc1)C(=O)O (centres undefined) the EC50 [1] was 1.2 µM, the Activity [2] was 85% and the Activity [3] was “inactive”. For the same compound, the Activity [4] was 85% and the EC50 [5] was 49 nM.
Work on Cc1cccc(OCCCOc2ccc(SCC(=O)O)cc2)c1C yielded an EC50 [1] of 3.8 µM, an Activity [2] of 81% and an Activity [6] of 52%. For the same compound, the EC50 [7] was 1.4 µM, the Activity [4] was 77% and the EC50 [5] was 600 nM.
CCCCC(Sc1ccc(OCCCOc2ccc(C)cc2)cc1)C(=O)O (centres undefined) showed an EC50 [1] of 0.93 µM, an Activity [2] of 91% and an Activity [10] of 31%. It also gave an Activity [4] of 87% and an EC50 [5] of 85 nM.
Compound CCCCC(Sc1ccc(OCCCOc2ccc(-c3ccccc3)cc2)cc1)C(=O)O (centres undefined) has a Ratio EC50 (COS-7) of 5, an EC50 [1] of 0.54 µM and an Activity [2] of 125%. The Activity [3] was “inactive”, the Activity [4] was 108% and the EC50 [5] was 110 nM.
CCCCC(Sc1ccc(OCCCOc2ccccc2OC)cc1)C(=O)O (centres undefined) was tested, and the EC50 [1] was 1.6 µM, the Activity [2] was 92% and the Activity [3] was “inactive”. It also gave an Activity [4] of 85% and an EC50 [5] of 550 nM.
For CCCCC(Sc1ccc(OCCCOc2ccc(C)c(C)c2)cc1)C(=O)O (centres undefined), the EC50 [1] was 3.5 µM, the Activity [2] was 72% and the Activity [3] was “inactive”. The Activity [4] was 61% and the EC50 [5] was 21 nM.
